Data from ChEMBL document CHEMBL4052633, “Cinnamoylated chloroquine analogues: A new structural class of antimalarial agents” (Eur J Med Chem, 2017).

Columns and labels:
[1] = Selectivity index, ratio of CC50 for African green monkey Vero cells to IC50 for chloroquine sensitive Plasmodium falciparum 3D7; type: toxicity; details: for Ratio CC50/IC50: vero; for selectivity ratio: Vero cells, read-out: Ratio CC50/IC50
Outline: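 SI was computed as Vero CC50 (72 hour MTT, nonlinear regression) divided by the 3D7 IC50. SYBR Green-I lysis buffer was added for 1 hour, and fluorescence was read at 485/530 nm. Logit regression gave IC50.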

Vero = assay: (§1) Cytotoxicity against African green monkey Vero cells after 72 hrs by MTT assay; type: cell-based; details: chlorocebus sabaeus, vero, 72 h
Outline: (§2)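 Vero monkey kidney cells were exposed to a dilution series of test agents for 72 hour, with MTT as the detection reagent (modified Mosmann method). CC50 was derived by nonlinear regression of dose-response curves. Triplicate experiments.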

Plasmodium falciparum [2] = assay: Antimalarial activity against chloroquine resistant Plasmodium falciparum K1 after 72 hrs by SYBR green 1 dye based fluorescence assay; type: functional
Outline: (§3)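 Compounds dissolved in DMSO at 5 mg/mL (stock), then two-fold serial dilutions. Lysis buffer with 2x SYBR Green-I was added for 1 h at 37 °C. Fluorescence read at 485/530 nm. IC50 by logit regression of dose-response curves, triplicate.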

Plasmodium falciparum [3] = assay: Antimalarial activity against chloroquine sensitive Plasmodium falciparum 3D7 after 72 hrs by SYBR green 1 dye based fluorescence assay; type: functional; outline: as §3
[4] = as §1; type: cell-based; details: chlorocebus sabaeus, Vero cells; outline: as §2
[5] = Plasmodium falciparum, K1, 72 h, read-out: IC50
[6] = Plasmodium falciparum, 3D7, 72 h, read-out: IC50

| SMILES | Ratio CC50/IC50 [1] | CC50 (Vero) | IC50 (Plasmodium falciparum [2]; [5]) [nM] | selectivity ratio [1] | IC50 (Plasmodium falciparum [3]; [6]) [nM] | CC50 at 72 h [4] [nM] | IC50 (Plasmodium falciparum [2]) | IC50 (Plasmodium falciparum [3]) |
| --- | --- | --- | --- | --- | --- | --- | --- | --- |
| COc1cc(/C=C/C(=O)c2ccc(OCC3CO3)cc2)cc(OC)c1OC (stereo unspecified) | Not Active | Non-Toxic |  |  |  |  |  |  |
| O=C(/C=C/c1ccc(Cl)cc1)NCCNc1ccnc2cc(Cl)ccc12 |  |  | 44.1 | 357 | 19.4 | 6930 |  |  |
| COc1ccc(/C=C/C(=O)c2ccc(OCC(O)CNCCNc3ccnc4cc(Cl)ccc34)cc2)cc1OC (stereo unspecified) |  |  | 229 | 128 | 79.9 | 10200 |  |  |
| COc1cc(/C=C/C(=O)c2ccccc2OCC(=O)NCCNc2ccnc3cc(Cl)ccc23)cc(OC)c1OC |  |  | 224 | 56.7 | 69.1 | 3920 |  |  |
| COc1cc(OC)c(OC)cc1/C=C/C(=O)c1ccccc1OCC(=O)NCCNc1ccnc2cc(Cl)ccc12 |  |  | 161 | 130 | 94.1 | 12200 |  |  |
| COc1ccc(/C=C/C(=O)NCCNc2ccnc3cc(Cl)ccc23)cc1 |  |  | 59.4 | 1530 | 13.4 | 20600 |  |  |
| O=C(/C=C/c1ccco1)NCCNc1ccnc2cc(Cl)ccc12 |  |  | 101 | 6700 | 94 | 629000 |  |  |
| COc1ccc(/C=C/C(=O)c2ccc(OCC(O)CNCCNc3ccnc4cc(Cl)ccc34)cc2)cc1 (stereo unspecified) |  |  | 900 | 170 | 47.3 | 8030 |  |  |
| COc1cc(OC)c(OC)cc1/C=C/C(=O)NCCNc1ccnc2cc(Cl)ccc12 |  |  | 143 | 756 | 21.3 | 16100 |  |  |
| COc1ccc(/C=C/C(=O)c2ccccc2OCC(=O)NCCNc2ccnc3cc(Cl)ccc23)cc1 |  |  | 148 | 186 | 134 | 25000 |  |  |
| Cc1ccc(/C=C/C(=O)NCCNc2ccnc3cc(Cl)ccc23)cc1 |  |  | 48 | 182 | 22 | 4000 |  |  |
| COc1cc(/C=C/C(=O)c2ccc(OCC(O)CNCCNc3ccnc4cc(Cl)ccc34)cc2)cc(OC)c1OC (stereo unspecified) |  |  | 800 | 142 | 13.5 | 1910 |  |  |
| COc1ccc(/C=C/C(=O)c2ccccc2OCC(=O)NCCNc2ccnc3cc(Cl)ccc23)cc1OC |  |  | 134 | 55.3 | 96.1 | 5310 |  |  |
| O=C(COc1ccccc1C(=O)/C=C/c1ccc(Cl)cc1)NCCNc1ccnc2cc(Cl)ccc12 |  |  | 253 | 19.5 | 255 | 4980 |  |  |
| COc1cc(/C=C/C(=O)c2ccc(OCC(O)CNc3ccc4c(c3)OCO4)cc2)cc(OC)c1OC (stereo unspecified) | Not Active | Non-Toxic |  |  |  |  | Not Active | Not Active |
| COc1ccc(/C=C/C(=O)NCCNc2ccnc3cc(Cl)ccc23)cc1OC |  |  | 157 | 396 | 14.2 | 5600 |  |  |
| CC(=O)c1ccccc1OCC(=O)NCCNc1ccnc2cc(Cl)ccc12 |  |  | 1300 | 10200 | 10.4 | 106000 |  |  |
